Test results taken from article PMC4243704 (European journal of pharmaceutics and biopharmaceutics : …, 2013).
Where two headings read alike, the source gives them in different places.

How the values were obtained:
[1] = Chemical stability in simulated gastric fluid; type: physicochemical; conditions: for SGF t1/2: SGF pH 1.2, 37 °C
Outline: (§1)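 Incubated in simulated gastric fluid (pH 1.2) or simulated intestinal fluid at 37 °C. Remaining prodrug measured over time by reverse-phase C18 HPLC (0.1% TFA water/acetonitrile gradient). t1/2 estimated by linear regression of pseudo-first-order plots of prodrug concentration vs time.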

[2] = Chemical stability in simulated intestinal fluid; type: physicochemical; conditions: for SIF (pH 6.5) t1/2: 37 °C
Outline: as §1

[3] = Chemical stability in pH 7.4 phosphate buffer; type: physicochemical; conditions: for Buffer pH 7.4 t1/2: phosphate buffer pH 7.4, 37 °C
Outline: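 Non-enzymatic hydrolysis in 10 mmol/L phosphate buffer pH 7.4, triplicate wells, 37 °C up to 120 min. Aliquots quenched in acetonitrile with 0.1% TFA, filtered, and run on reverse-phase C18 HPLC (TFA water/acetonitrile gradient). t1/2 from linear regression of pseudo-first-order plots of prodrug concentration vs time.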

[4] = Enzymatic stability in Caco-2 cell homogenates; type: in vitro ADME; conditions: for Caco-2 cell homogenates t1/2: 500 μg/mL protein, 37 °C; for Stability in cell homogenate, D-prodrug relative to L-prodrug: Caco-2 cell homogenates (assigned from Table 2 ratios)
Microsomal stability = type: in vitro ADME, human; conditions: for Human liver microsome t1/2: 500 μg/mL microsomal protein, NADPH, 37 °C
Thymidine phosphorylase = target: T1, Thymidine phosphorylase (Homo sapiens, UniProt P19971); experiment: Stability toward thymidine phosphorylase; type: in vitro ADME
T1 sequence (P19971 11-482): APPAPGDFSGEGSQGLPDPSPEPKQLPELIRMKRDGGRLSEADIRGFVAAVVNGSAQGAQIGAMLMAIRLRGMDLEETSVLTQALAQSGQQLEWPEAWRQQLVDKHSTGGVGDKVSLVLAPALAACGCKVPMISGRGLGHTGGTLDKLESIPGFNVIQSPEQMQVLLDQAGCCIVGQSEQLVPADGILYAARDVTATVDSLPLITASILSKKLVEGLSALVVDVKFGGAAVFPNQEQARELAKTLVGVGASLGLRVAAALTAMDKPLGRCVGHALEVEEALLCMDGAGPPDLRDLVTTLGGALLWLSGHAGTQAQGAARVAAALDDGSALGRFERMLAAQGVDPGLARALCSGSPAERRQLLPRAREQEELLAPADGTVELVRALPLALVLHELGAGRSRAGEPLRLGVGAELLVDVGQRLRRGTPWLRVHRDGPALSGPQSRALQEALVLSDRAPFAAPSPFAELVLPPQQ

[5] = Enzymatic stability in AsPC-1 cell homogenates; type: in vitro ADME; conditions: for AsPC-1 cell homogenates t1/2: 500 μg/mL protein, 37 °C; for Stability in cell homogenate, D-prodrug relative to L-prodrug: AsPC-1 cell homogenates (assigned from Table 2 ratios)
Caco-2 cells = experiment: Uptake study in Caco-2 cells; type: cell-based; conditions: for Cytosine (%) of species found in cells / Gemcitabine (%) of species found in cells / Prodrug (%) of species found in cells: Caco-2 uptake without Gly-Pro, 1 h
AsPC-1 cells [6] = experiment: Uptake study in AsPC-1 cells; type: cell-based; conditions: for Cytosine (%) of species found in cells / Gemcitabine (%) of species found in cells / Prodrug (%) of species found in cells: AsPC-1 uptake, 100 μM, 1 h; for Uptake amount, D-prodrug relative to L-prodrug (higher): 100 μM drug solution
AsPC-1 cells [7] = experiment: Cell proliferation assay; type: cell-based
Outline: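 AsPC-1 cells seeded at 125,000/well and grown 24 h in RPMI-1640 + 10% FBS, then washed with pH 6.0 uptake buffer. Test compound 2-fold serially diluted (5 to 0.078 mmol/L) in that buffer and applied for 2 h at 37 °C; buffer alone served as 100% viability. After washing, 24 h recovery in medium. XTT/phenazine methosulfate read at 450 nm; GI50 from nonlinear fitting.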

mouse jejunum = experiment: In situ single-pass intestinal perfusion in mice
[8] = for Concentration in plasma, D-prodrug relative to L-prodrug (higher): mouse plasma after in situ perfusion, prodrug plus metabolites
[9] = Caco-2 cell monolayer permeability, apical-to-basolateral; type: in vitro ADME; conditions: human, Caco-2
Outline: (§2)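 Caco-2 cells grown 21–24 days on collagen-coated PTFE inserts, TEER 550–600 Ω cm2. Apical MES (pH 6.0) and basolateral HEPES (pH 7.4) buffers, preincubated 15 min at 37 °C. 0.1 mM test compound in apical MES, ±10 mM Gly-Pro. Receiver sampled at 15–120 min at 37 °C with buffer replacement. Samples acidified with 0.1% TFA and analysed by HPLC.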

Caco-2 monolayer = experiment: as above; type: in vitro ADME
Outline: as §2

[10] = In situ single-pass intestinal perfusion in mice; conditions: female, BALB/c, mouse, other: in situ single-pass intestinal (jejunal) perfusion, pH 6
[11] = read-out: GI50 AsPC-1, 2 h exposure at pH 6.0, 24 h recovery, XTT

Compound	SGF t1/2 [1]	SIF (pH 6.5) t1/2 [2]	Buffer pH 7.4 t1/2 [3]	Caco-2 cell homogenates t1/2 [4]	Human liver microsome t1/2 (Microsomal stability)	Thymidine phosphorylase t1/2 (Thymidine phosphorylase)	AsPC-1 cell homogenates t1/2 [5]	Cytosine (%) of species found in cells (Caco-2 cells)	Gemcitabine (%) of species found in cells (Caco-2 cells)	Prodrug (%) of species found in cells (Caco-2 cells)	Cytosine (%) of species found in cells (AsPC-1 cells [6])	Gemcitabine (%) of species found in cells (AsPC-1 cells [6])	Prodrug (%) of species found in cells (AsPC-1 cells [6])	GI50 (AsPC-1 cells [7]; [11])	Stability in cell homogenate, D-prodrug relative to L-prodrug [4]	Stability in cell homogenate, D-prodrug relative to L-prodrug [5]	Uptake amount, D-prodrug lower than L-prodrug (Caco-2 cells; Caco-2 cells)	Uptake amount, D-prodrug relative to L-prodrug (higher) (AsPC-1 cells [6]; AsPC-1 cells)	Concentration in plasma, D-prodrug relative to L-prodrug (higher) [8]	other results
5′-L-Valyl-gemcitabine	>120 min	>120 min	>120 min	19.5 ± 1.9 min	27.8 ± 13.6 min	>120 min	13.8 ± 3.3 min	0%	15%	85%	20%	11%	69%	2 ± 0.8 mM	–	–	–	–	–	Membrane permeability, L-prodrug better than D-prodrug (mouse jejunum; mouse in situ perfusion): 87%
Nc1ccn([C@@H]2O[C@H](COC(=O)[C@H](N)Cc3ccccc3)[C@@H](O)C2(F)F)c(=O)n1 [5′-D-Phenylalanyl-gemcitabine]	>120 min	>120 min	>120 min	21.7 ± 0.2 min	6.6 ± 1.3 min	>120 min	63.9 ± 11.2 min	0%	31%	69%	1%	87%	12%	5.6 ± 1.1 mM	10.9 fold	9.4 fold	70%	3.3 fold	2.0 fold	Stability in human liver microsomes, D-prodrug relative to L-prodrug (Microsomal stability): 3.7 fold; Uptake enhancement relative to gemcitabine (AsPC-1 cells [6]; AsPC-1 cells, lower concentration (50 μM)): did not show the enhancement of uptake
CC(C)[C@@H](N)C(=O)OC[C@H]1O[C@@H](n2ccc(N)nc2=O)C(F)(F)[C@@H]1O [5′-D-Valyl-gemcitabine]	>120 min	>120 min	>120 min	42.0 ± 17.5 min	19.5 ± 4.4 min	>120 min	87.2 ± 13.5 min	0%	10%	90%	4%	77%	19%	2.2 ± 0.9 mM	2.2 fold	6.3 fold	46%	3.1 fold	2.3 fold	Dose linearity of uptake (AsPC-1 cells [6]; AsPC-1 cells, 50 μM vs 100 μM): exhibited the dose linearity; Prodrug concentration in blood ([8]; after in situ perfusion of mouse small intestine): highest
Nc1ccn([C@@H]2O[C@H](COC(=O)[C@@H](N)Cc3ccccc3)[C@@H](O)C2(F)F)c(=O)n1 [5′-L-Phenylalanyl-gemcitabine]	>120 min	>120 min	>120 min	2.0 ± 0.3 min	1.8 ± 0.2 min	31.9 ± 5.0 min	6.8 ± 2.0 min	0%	18%	82%	10%	84%	6%	4.3 ± 1.5 mM	–	–	–	–	–	–
Nc1ccn([C@@H]2O[C@H](CO)[C@@H](O)C2(F)F)c(=O)n1 [Gemcitabine, reference compound]	–	–	–	–	–	–	–	–	50%	–	–	90%	–	–	–	–	–	–	–	Degradation in SGF [1]: no significant degradation; half-life ([1]; simulated gastric fluid (SGF), pH 1.2): > 120 min; Degradation in SIF [2]: no significant degradation; half-life ([2]; simulated intestinal fluid (SIF), pH 6.5): > 120 min; Degradation in pH 7.4 phosphate buffer ([3]; pH 7.4): no significant degradation; half-life ([3]; phosphate buffer, pH 7.4): > 120 min; half-life ([4]; human, Caco-2, pH 7.4): 105 ± 6.1 min; half-life (Microsomal stability; human, human liver microsomes, pH 7.4): 45.3 ± 3.3 min; Resistance against thymidine phosphorylase (words) (Thymidine phosphorylase): rapidly cleaved; Resistance against thymidine phosphorylase (words) (Thymidine phosphorylase; listed as gemcitabine): did not display the resistance; half-life (Thymidine phosphorylase; thymidine phosphorylase, pH 7.4): 6 ± 1.8 min; half-life ([5]; human, AsPC-1 cell homogenates, pH 7.4): 33.7 ± 14.5 min; Difference in uptake amount with and without 10 mM Gly-Pro (Caco-2 cells; Caco-2 cells): did not exhibit the difference; Papp at 2 h, 0.1 mM [9]: 1 ± 0.2 ×10⁻⁶ cm/s; Difference in membrane permeability with and without 10 mM Gly-Pro (Caco-2 monolayer; Caco-2 monolayers): did not exhibit the difference; Species detected in the basolateral receiver compartment (Caco-2 monolayer; following transport across Caco-2 monolayers): only cytosine; GI50 (AsPC-1 cells [7]; Homo sapiens, ASPC1, pH 6, read-out: GI50 AsPC-1): 10.2 ± 1.6 mM; Papp at 90 min, 100 μM [10]: 2 ×10⁻⁶ cm/s; Peff, mouse perfusion (mouse jejunum; mouse jejunum, 100 μM, pH 6.0): 2.0 ± 0.2 ×10^−5 cm/s
